Measurements reported in article PMC3781598 (Pharmaceutical research, 2013).
Converted amounts (≈) assume the structure as drawn.

Tests used:
CYP2D6 = CYP2D6 (Homo sapiens, UniProt P10635); assay: Metabolic stability phenotyping with recombinantly expressed CYPs; format: in vitro ADME; details: recombinant CYP2D6, pH 7.4
How it was run: (§1)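 Each recombinant human CYP at 100 pmol/ml with 1 μM test compound in potassium phosphate pH 7.4, 3.33 mM MgCl2. Prewarmed 10 min at 37 °C, then started with NADPH regenerating system; no-NADPH buffer controls. Aliquots at 0–45 min quenched in methanol with buspirone internal standard. MS peak-area ratios gave ln(ratio)-vs-time slope, converted to T1/2. Duplicates.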

genetic toxicity = assay: Ames test; format: cell-based; details: compound concentrations 5-100 μM
[1] = Metabolic stability in liver microsomes; format: in vitro ADME, male B6C2F1 mouse; details: for half-life at 1 μM / microsomal CLint at 1 μM: male, B6C2F1, mouse, liver microsomes, pH 7.4; for Percent Loss of Substrate: mouse liver microsomes, 1 μM, 20-minute incubation
How it was run: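 Pooled liver or lung microsomes (male B6C2F1 mouse, male Sprague-Dawley rat, human) at 1.0 mg protein/ml in 50 mM potassium phosphate pH 7.4, 3 mM MgCl2, 1 mM EDTA. […] Stopped at 0, 5, 10, 20 min with acetonitrile containing antipyrene, then LC/MS/MS. Single-exponential kel gave T1/2. CLint = kel × incubation volume/mg protein.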

[2] = Aqueous solubility, shake-flask incubation method; format: physicochemical; details: phosphate-buffered saline, pH 7.4, aqueous buffer, thermodynamic from solid
How it was run: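 Shake-flask equilibration of test compound in phosphate-buffered saline, pH 7.4, for 24 h at room temperature.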

CYP2C8 = biological target: T1, CYP2C8 (Homo sapiens, UniProt P10632); assay: Metabolic stability phenotyping with recombinantly expressed CYPs; format: in vitro ADME; details: recombinant CYP2C8, pH 7.4
T1 sequence (P10632 1-490): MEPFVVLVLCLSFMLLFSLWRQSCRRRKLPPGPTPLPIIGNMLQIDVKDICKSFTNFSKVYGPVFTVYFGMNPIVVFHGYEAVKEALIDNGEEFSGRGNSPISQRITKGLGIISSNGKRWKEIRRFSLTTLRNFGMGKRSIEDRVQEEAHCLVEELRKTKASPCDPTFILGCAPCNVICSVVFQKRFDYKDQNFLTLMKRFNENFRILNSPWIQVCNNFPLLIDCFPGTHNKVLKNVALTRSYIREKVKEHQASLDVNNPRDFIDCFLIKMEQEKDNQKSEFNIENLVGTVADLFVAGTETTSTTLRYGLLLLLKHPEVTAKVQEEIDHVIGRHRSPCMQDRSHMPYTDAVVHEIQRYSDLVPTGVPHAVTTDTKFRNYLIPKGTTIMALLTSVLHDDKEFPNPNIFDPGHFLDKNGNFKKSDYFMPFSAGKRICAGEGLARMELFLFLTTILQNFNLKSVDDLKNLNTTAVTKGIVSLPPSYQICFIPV
How it was run: as §1

CYP2C9 = CYP2C9 (Homo sapiens, UniProt P11712); assay: as above; format: in vitro ADME; details: recombinant CYP2C9, pH 7.4
How it was run: as §1

human CYP2A13 = biological target: T2, human CYP2A13 (Homo sapiens, UniProt Q16696); assay: Coumarin metabolism assay
T2 sequence (Q16696 with tags, fused parts or gaps limits assumed): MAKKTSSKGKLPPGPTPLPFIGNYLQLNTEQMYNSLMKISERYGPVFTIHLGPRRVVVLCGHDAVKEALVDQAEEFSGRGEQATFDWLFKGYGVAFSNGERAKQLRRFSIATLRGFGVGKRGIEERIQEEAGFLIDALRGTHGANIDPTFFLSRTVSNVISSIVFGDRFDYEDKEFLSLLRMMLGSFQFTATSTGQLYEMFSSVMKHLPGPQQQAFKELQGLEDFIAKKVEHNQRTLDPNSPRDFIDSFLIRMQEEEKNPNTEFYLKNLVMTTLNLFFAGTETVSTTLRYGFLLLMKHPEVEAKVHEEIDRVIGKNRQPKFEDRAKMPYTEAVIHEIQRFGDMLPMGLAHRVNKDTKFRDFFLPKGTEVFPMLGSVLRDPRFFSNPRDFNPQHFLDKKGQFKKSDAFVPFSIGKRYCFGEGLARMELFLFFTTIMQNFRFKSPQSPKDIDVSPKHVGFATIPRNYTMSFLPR

CYP2A6 / CYP2A13 = assay: Coumarin metabolism assay; details: human, pH 7.4, probe coumarin (7-hydroxylation), Selectivity Ki (2A6)/ Ki (2A13), ratio of the CYP2A6 value to the CYP2A13 value
CYP2C19 = CYP2C19 (Homo sapiens, UniProt P33261); assay: Metabolic stability phenotyping with recombinantly expressed CYPs; format: in vitro ADME; details: recombinant CYP2C19, pH 7.4
How it was run: as §1

CYP1A2 = biological target: T3, CYP1A2 (Homo sapiens, UniProt P05177); assay: as above; format: in vitro ADME; details: for half-life at 1 μM: human, recombinant CYP1A2, pH 7.4
T3 sequence (P05177 2-516 limits assumed): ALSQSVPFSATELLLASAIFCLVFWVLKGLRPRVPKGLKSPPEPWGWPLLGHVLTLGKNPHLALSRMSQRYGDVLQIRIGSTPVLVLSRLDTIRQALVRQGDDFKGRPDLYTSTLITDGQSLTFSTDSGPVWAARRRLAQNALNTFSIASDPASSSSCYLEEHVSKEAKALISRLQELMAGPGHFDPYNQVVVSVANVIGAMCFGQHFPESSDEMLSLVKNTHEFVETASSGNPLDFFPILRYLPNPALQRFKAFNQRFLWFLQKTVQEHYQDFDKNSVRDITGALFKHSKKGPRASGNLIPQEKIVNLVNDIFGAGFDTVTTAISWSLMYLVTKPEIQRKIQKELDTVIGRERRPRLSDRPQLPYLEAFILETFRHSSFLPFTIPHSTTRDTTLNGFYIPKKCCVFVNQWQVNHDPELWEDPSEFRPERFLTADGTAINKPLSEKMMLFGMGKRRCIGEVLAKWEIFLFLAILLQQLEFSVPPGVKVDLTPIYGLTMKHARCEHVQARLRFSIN
How it was run: as §1

Chain of CYP2D6 (P10635 whole entry): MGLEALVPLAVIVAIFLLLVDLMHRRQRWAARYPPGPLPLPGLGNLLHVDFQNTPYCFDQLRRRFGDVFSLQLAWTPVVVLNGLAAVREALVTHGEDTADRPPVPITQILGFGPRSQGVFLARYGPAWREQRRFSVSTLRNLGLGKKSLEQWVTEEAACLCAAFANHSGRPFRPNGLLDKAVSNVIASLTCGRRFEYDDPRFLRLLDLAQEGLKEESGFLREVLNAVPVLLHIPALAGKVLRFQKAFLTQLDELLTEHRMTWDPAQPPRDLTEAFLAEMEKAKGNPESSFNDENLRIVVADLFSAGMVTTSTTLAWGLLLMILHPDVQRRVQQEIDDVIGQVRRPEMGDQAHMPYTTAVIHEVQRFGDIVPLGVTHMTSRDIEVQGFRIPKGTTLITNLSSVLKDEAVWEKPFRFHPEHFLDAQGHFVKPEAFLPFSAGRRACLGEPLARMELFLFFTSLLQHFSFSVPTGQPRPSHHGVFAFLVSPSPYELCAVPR
Chain of CYP2C9 (P11712 whole entry): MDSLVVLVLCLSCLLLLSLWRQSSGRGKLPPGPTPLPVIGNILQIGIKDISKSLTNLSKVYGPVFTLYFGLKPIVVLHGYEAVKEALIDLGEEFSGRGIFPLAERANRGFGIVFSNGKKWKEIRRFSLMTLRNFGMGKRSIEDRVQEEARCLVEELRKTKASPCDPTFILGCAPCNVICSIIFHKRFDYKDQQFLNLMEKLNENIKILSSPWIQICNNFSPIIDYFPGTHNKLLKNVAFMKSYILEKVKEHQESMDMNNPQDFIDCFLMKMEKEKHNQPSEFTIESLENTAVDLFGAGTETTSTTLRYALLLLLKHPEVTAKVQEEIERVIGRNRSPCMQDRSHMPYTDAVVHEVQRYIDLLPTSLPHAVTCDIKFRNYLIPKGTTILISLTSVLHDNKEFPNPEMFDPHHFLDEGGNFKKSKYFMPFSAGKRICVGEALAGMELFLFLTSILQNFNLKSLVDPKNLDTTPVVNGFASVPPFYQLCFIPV
Chain of CYP2C19 (P33261 whole entry): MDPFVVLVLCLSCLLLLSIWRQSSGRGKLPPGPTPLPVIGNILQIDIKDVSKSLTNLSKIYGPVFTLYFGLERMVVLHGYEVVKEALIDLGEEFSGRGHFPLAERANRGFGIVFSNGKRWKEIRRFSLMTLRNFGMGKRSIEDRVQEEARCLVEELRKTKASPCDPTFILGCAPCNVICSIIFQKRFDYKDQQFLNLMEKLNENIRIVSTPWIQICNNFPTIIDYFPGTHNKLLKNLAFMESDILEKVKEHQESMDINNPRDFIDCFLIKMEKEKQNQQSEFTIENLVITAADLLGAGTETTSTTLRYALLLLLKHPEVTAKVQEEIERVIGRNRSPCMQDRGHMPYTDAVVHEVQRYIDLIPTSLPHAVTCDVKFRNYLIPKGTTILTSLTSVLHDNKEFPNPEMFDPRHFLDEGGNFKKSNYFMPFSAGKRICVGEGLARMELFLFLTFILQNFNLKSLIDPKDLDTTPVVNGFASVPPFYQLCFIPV

| half-life at 1 μM (CYP2D6) | half-life at 1 μM [1] | microsomal CLint at 1 μM [1] | Percent Loss of Substrate [1] | solubility at 24 h [2] | half-life at 1 μM (CYP2C8) | half-life at 1 μM (CYP2C9) | Ki (human CYP2A13) | half-life at 1 μM (CYP2C19) | half-life at 1 μM (CYP1A2) | Average T1/2 CYP1A2 (CYP1A2; recombinant enzyme 100 pmol/ml, 1 μM compound) | SMILES | Ames test revertants (genetic toxicity) | selectivity ratio at 10 min (CYP2A6 / CYP2A13) |
| --- | --- | --- | --- | --- | --- | --- | --- | --- | --- | --- | --- | --- | --- |
| 1.02 h | 60 s | 687 µL/min/mg | 100/100% | 180 µM (≈ 38.1 µg/mL) | 1.03 h | 7.93 h | 39.7 ± 4.3 µM | 0.217 h | 38.6 h | essentially no loss | Clc1ccccc1CN1CCOCC1 [Compound 3, 4-(2-chlorobenzyl)morpholine] | few or no revertants | ≥ 25 |
| 1.3 h | 48 s | 916 µL/min/mg | 100/100% | 184 µM (≈ 42.3 µg/mL) | 0.85 h | 3.83 h | 38.1 µM | 0.3 h | 20.2 h |  | Fc1cccc(Cl)c1CN1CCOCC1 [Compound 7, 4-(2-chloro-6-fluorobenzyl)morpholine] | few or no revertants | 7.5 |
